This note sets out measurements from ChEMBL document CHEMBL1145792, “Structure-activity relationships for 4-nitrobenzyl carbamates of 5-aminobenz[e]indoline minor groove alkylating agents as prodrugs for GDEPT in conjunction with E. coli nitroreductase” (J Med Chem, 2003).

The logP is a log measure of how a compound divides between an organic and an aqueous phase. The term IC50 denotes the concentration at which inhibition is half-maximal. Higher therefore signals weaker potency. What is called logD is the decadic logarithm of the distribution of all forms, ionised or not, between an organic phase and buffer at a given pH.

Data set [1] can be described thus: Partition coefficient (logP). Type of data set: physicochemical. Conditions: octanol/water. Put shortly: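 logP was calculated with prediction software, not measured.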
In data set [2] the test system is V79. The experiment in a line: Ratio of cytotoxicity activity in a non-NTR-expressing V79 compared to that in NTR-expressing V79. The format is functional. Put shortly:
(§1)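 Parental and stably NTR-transfected partner lines (V79puro/V79-NTRpuro, EMT6/EMT6-NTRpuro, WiDr/WiDr-NTRneo, SKOV3/SKOV-NTRneo) tested in parallel. Aerobic sulforhodamine B growth inhibition after an 18 h exposure, read 4–5 days later. Ratio is the NTR-ve IC50 over the NTR+ve IC50, calculated within each experiment.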

For data set [3], the system named is Ovarian cancer cell line. The experiment in a line: Cytotoxicity in non-NTR-expressing human ovarian carcinoma cell line (SKOV). Type of data set: functional, cell-based.
Data set [4] deals with Ovarian cancer cell line. The experiment in a line: Ratio of cytotoxicity in a non-NTR-expressing SKOV compared to that in NTR-expressing SKOV. The format is functional, Homo sapiens. A digest of the protocol: as §1
Data set [5] relates to WiDr. Briefly: Ratio of cytotoxicity in a non-NTR-expressing WiDr compared to that in NTR-expressing WiDr. Type of data set: functional, Homo sapiens. Put shortly:
as §1

Data set [6] has as its system Mammary carcinoma cell line. Briefly: Cytotoxicity in non-NTR-expressing mouse mammary carcinoma cell line (EMT6). Type of data set: functional, cell-based.
The test system of data set [7] is Mammary carcinoma cell line. The experiment in a line: Ratio of cytotoxicity in non-NTR-expressing EMT6 compared to that in NTR-expressing EMT6. The format is functional, Mus musculus. Put shortly:
as §1

Data set [8] deals with V79. The experiment in a line: Cytotoxicity in non-NTR-expressing Chinese hamster fibroblast (V79). The format is functional, cell-based. The settings on record: Cricetulus griseus.
For data set [9], the system named is WiDr. Briefly: Cytotoxicity in non-NTR-expressing human colon carcinoma cell line (WiDr). The format is functional, cell-based.
A short description of data set [10]: LogD value was determined. Type of data set: physicochemical. The settings on record: octanol/water.

As to `NC(=O)c1cc(N2CC2)c([N+](=O)[O-])cc1[N+](=O)[O-]` [TRETAZICAR], the logP in data set [1] stood at 1.28. Further, the Ratio with V79 [2] amounted to 2090; in the data set with Ovarian cancer cell line [4], 317; in the data set on WiDr [5], 51.2; in [7] it was 930. The IC50 in the data set with Ovarian cancer cell line [3] is 174000 nM; in data set [6], 710000 nM.

Regarding `COc1cc([N+](=O)[O-])ccc1COC(=O)Nc1ccc(COC(=O)Nc2cc3c(c4ccccc24)C(CCl)CN3C(=O)c2cc3cc(OC)c(OC)c(OC)c3[nH]2)cc1` (stereo not drawn), in [1] (read-out: logP), the logP is 6.09. The half-inhibitory concentration (IC50) with V79 [8] came to 54 nM; in the data set with Ovarian cancer cell line [3], 223 nM; in data set [6], 63 nM; with WiDr [9] it was 295 nM. In addition, the Ratio in the data set on V79 [2] is recorded as 1.03; in the data set with Ovarian cancer cell line [4] it was 0.7; in the data set on WiDr [5], 1.8; in [7], 1.8.

As for `CN(C)CCOc1ccc2[nH]c(C(=O)N3CC(CCl)c4c3cc(N)c3ccccc43)cc2c1` (stereo not drawn), the logD in [10] was determined as 0.53. The logP in data set [1] (read-out: logP) was 2.26. Further, the half-maximal inhibitory concentration (IC50) stood at 2.6 nM with V79 [8], 13 nM in the data set with Ovarian cancer cell line [3], 1.9 nM in data set [6] and 6 nM in the data set on WiDr [9]. Further, the Ratio came out at 1.2 with V79 [2], 1.6 in the data set on Ovarian cancer cell line [4], 1.9 in the data set on WiDr [5] and 0.6 in data set [7].

As to `COc1cc2cc(C(=O)N3CC(CCl)c4c3cc(NC(=O)OCc3ccc([N+](=O)[O-])cc3OCCCN(C)C)c3ccccc43)[nH]c2c(OC)c1OC` (stereo not drawn), in [10], the logD came out at 2.74. Moreover, in data set [1] (read-out: logP), the logP stood at 4.95. Besides, the 50% inhibitory concentration (IC50) in the data set with V79 [8] was found to be 45 nM; in the data set with Ovarian cancer cell line [3], 189 nM; in [6], 74 nM; with WiDr [9] it was 269 nM. The Ratio is 1.45 with V79 [2], 3.6 in the data set with Ovarian cancer cell line [4], 3.8 with WiDr [5] and 3.4 in [7].

Turning to `COc1cc2cc(C(=O)N3CC(CCl)c4c3cc(N)c3ccccc43)[nH]c2c(OC)c1OC` (stereo not drawn), the logP in [1] (read-out: logP) worked out at 1.87. For the same molecule, the half-inhibitory concentration (IC50) worked out at 0.33 nM in the data set on V79 [8], 1.1 nM in the data set on Ovarian cancer cell line [3], 0.37 nM in [6] and 1.6 nM with WiDr [9]. The Ratio in the data set with V79 [2] is 0.9; with Ovarian cancer cell line [4], 0.6; in the data set on WiDr [5], 0.9; in data set [7], 2.

As for `COc1cc([N+](=O)[O-])ccc1COC(=O)Nc1cc2c(c3ccccc13)C(CCl)CN2C(=O)c1cc2cc(OC)c(OC)c(OC)c2[nH]1` (stereo not drawn), the logP in data set [1] (read-out: logP) was determined as 4.77. The IC50 was determined as 39 nM in the data set with V79 [8], 59 nM in the data set with Ovarian cancer cell line [3], 174 nM in data set [6] and 141 nM in the data set with WiDr [9]. Besides, the Ratio with V79 [2] was 6; with Ovarian cancer cell line [4], 17; with WiDr [5], 47; in data set [7] it was 108.

With `COc1cc2cc(C(=O)N3CC(CCl)c4c3cc(NC(=O)OC(C)c3ccc([N+](=O)[O-])cc3)c3ccccc43)[nH]c2c(OC)c1OC` (stereo not drawn), in data set [1] (read-out: logP), the logP stood at 4.9. The half-inhibitory concentration (IC50) with V79 [8] was 62 nM; with Ovarian cancer cell line [3] it was 158 nM; in data set [6] it was 79 nM; in the data set with WiDr [9], 154 nM. The Ratio was 1.67 in the data set with V79 [2], 5.65 in the data set on Ovarian cancer cell line [4], 6.6 in the data set on WiDr [5] and 11 in data set [7].

On to `COc1cc2cc(C(=O)N3CC(CCl)c4c3cc(NC(=O)OCc3ccc([N+](=O)[O-])cc3)c3ccccc43)[nH]c2c(OC)c1OC` (stereo not drawn), for which, in data set [1] (read-out: logP), the logP stood at 4.55. For the same molecule, the IC50 came to 89 nM in the data set on V79 [8], 62 nM with Ovarian cancer cell line [3], 193 nM in [6] and 391 nM with WiDr [9]. Besides, the Ratio in the data set on V79 [2] is 10; in the data set with Ovarian cancer cell line [4], 12; in the data set on WiDr [5] it was 33; in data set [7] it was 112.

For the molecule `COc1cc2cc(C(=O)N3CC(CCl)c4c3cc(NC(=O)OCc3ccc([N+](=O)[O-])cc3OCC(O)CO)c3ccccc43)[nH]c2c(OC)c1OC` (stereo not drawn), in data set [1] (read-out: logP), the logP turned out to be 3.38. Also, the half-maximal inhibitory concentration (IC50) with V79 [8] came out at 42 nM; with Ovarian cancer cell line [3], 114 nM; in data set [6], 44 nM; in the data set with WiDr [9] it was 129 nM. In addition, the Ratio worked out at 1.75 in the data set with V79 [2], 40 in the data set with Ovarian cancer cell line [4], 25 in the data set on WiDr [5] and 13 in [7].

`COc1cc2cc(C(=O)N3CC(CCl)c4c3cc(NC(=O)OCc3ccc([N+](=O)[O-])cc3OCCCN3CCOCC3)c3ccccc43)[nH]c2c(OC)c1OC` (stereo not drawn): the logD in [10] turned out to be 4.06. Besides, the lipophilicity (logP) in data set [1] (read-out: logP) was found to be 4.55. The half-maximal inhibitory concentration (IC50) stood at 20 nM with V79 [8], 88 nM in the data set on Ovarian cancer cell line [3], 24 nM in data set [6] and 98 nM in the data set on WiDr [9]. Moreover, the Ratio amounted to 2.6 with V79 [2], 6.5 in the data set with Ovarian cancer cell line [4], 9 in the data set with WiDr [5] and 6 in data set [7].

The molecule `CN(C)CCOc1ccc2[nH]c(C(=O)N3CC(CCl)c4c3cc(NC(=O)OCc3ccc([N+](=O)[O-])cc3)c3ccccc43)cc2c1` (stereo not drawn) displayed a log distribution coefficient (logD) in [10] of 3.24. The lipophilicity (logP) in [1] (read-out: logP) came to 4.94. For the same molecule, the IC50 in the data set with V79 [8] amounted to 157 nM; in the data set on Ovarian cancer cell line [3] it was 770 nM; in [6] it was 208 nM; in the data set with WiDr [9], 403 nM. The Ratio stood at 4.3 with V79 [2], 41 in the data set on Ovarian cancer cell line [4], 20 with WiDr [5] and 31 in data set [7].

As to `COc1cc2cc(C(=O)N3CC(CCl)c4c3cc(NC(=O)OCc3ccc([N+](=O)[O-])cc3OCCO)c3ccccc43)[nH]c2c(OC)c1OC` (stereo not drawn), in data set [1] (read-out: logP), the logP was 3.79. Moreover, the half-inhibitory concentration (IC50) was found to be 63 nM in the data set with V79 [8], 224 nM in the data set on Ovarian cancer cell line [3], 107 nM in data set [6] and 295 nM with WiDr [9]. Further, the Ratio worked out at 11 in the data set with V79 [2], 84 in the data set with Ovarian cancer cell line [4], 148 in the data set with WiDr [5] and 104 in [7].

For the molecule `COc1cc2cc(C(=O)N3CC(CCl)c4c3cc(NC(=O)OCc3ccc([N+](=O)[O-])cc3OCCCO)c3ccccc43)[nH]c2c(OC)c1OC` (stereo not drawn), the logP in data set [1] (read-out: logP) is 4.57. Moreover, the IC50 with V79 [8] was 48 nM; in the data set on Ovarian cancer cell line [3], 145 nM; in [6], 47 nM; in the data set with WiDr [9], 191 nM. The Ratio is reported as 11 with V79 [2], 58 with Ovarian cancer cell line [4], 91 in the data set on WiDr [5] and 91 in data set [7].

As for `COc1cc2cc(C(=O)N3CC(CCl)c4c3cc(N(C)C(=O)OCc3ccc([N+](=O)[O-])cc3)c3ccccc43)[nH]c2c(OC)c1OC` (stereo not drawn), the log partition coefficient (logP) in data set [1] (read-out: logP) was determined as 3.98. Moreover, the IC50 worked out at 48 nM with V79 [8], 152 nM in the data set on Ovarian cancer cell line [3], 48 nM in data set [6] and 101 nM in the data set with WiDr [9]. The Ratio in the data set with V79 [2] is 8.4; with Ovarian cancer cell line [4], 10; with WiDr [5], 15; in [7], 27.

On to `NC(=O)c1cc(N(CCBr)CCBr)c([N+](=O)[O-])cc1[N+](=O)[O-]`, for which the log partition coefficient (logP) in [1] (read-out: logP) amounted to 2.68. For the same molecule, the Ratio is recorded as 302 with V79 [2], 211 in the data set with Ovarian cancer cell line [4], 174 in the data set with WiDr [5] and 1380 in data set [7]. Also, the IC50 with Ovarian cancer cell line [3] was determined as 58000 nM; in [6] it was 54000 nM.

`CNc1cc2c(c3ccccc13)C(CCl)CN2C(=O)c1cc2cc(OC)c(OC)c(OC)c2[nH]1` (stereo not drawn): in data set [1] (read-out: logP), the lipophilicity (logP) came out at 2.87. The 50% inhibitory concentration (IC50) in the data set with V79 [8] was 0.08 nM; in the data set on Ovarian cancer cell line [3], 0.2 nM; in data set [6], 0.11 nM; in the data set on WiDr [9], 0.2 nM. In addition, the Ratio with V79 [2] amounted to 1.2; in the data set on Ovarian cancer cell line [4] it was 0.7; with WiDr [5], 1.1; in [7], 0.74.

As to `COCCOc1cc([N+](=O)[O-])ccc1COC(=O)Nc1cc2c(c3ccccc13)C(CCl)CN2C(=O)c1cc2cc(OC)c(OC)c(OC)c2[nH]1` (stereo not drawn), in [1] (read-out: logP), the logP was 4.47. For the same molecule, the concentration for half-maximal inhibition (IC50) amounted to 31 nM in the data set with V79 [8], 106 nM in the data set with Ovarian cancer cell line [3], 33 nM in data set [6] and 110 nM in the data set with WiDr [9]. Further, the Ratio amounted to 17 in the data set on V79 [2], 67 with Ovarian cancer cell line [4], 45 in the data set on WiDr [5] and 78 in data set [7].
